TRPC4 block: inhibitors of mouse TRPC4 channel; HEK293 TRPC4beta/mu-opioid, DAMGO-evoked Fluo4 calcium flux; stronger effect = lower value; Q9QUQ5; 0.39% of 300,000 active; B-score at 10 µM;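 active = B-score over 3 SD under the library average, no early fluorescence shift, positive overall ratio signal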
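Material: HEK293 cells with stable TRPC4beta plus mu-opioid receptor expression / Probe or stimulus: DAMGO in two steps, submaximal then maximal / Compound: single concentration per test compound / Technique: kinetic Fluo4 fluorescence imaging of calcium influx / Read-out: per-well B score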
TRPC4 act: opens the mouse TRPC4 cation channel | Q9QUQ5 | HEK293 TRPC4beta/mu-opioid, Fluo4 calcium fluorescence; stronger effect = higher value | B-score at 10 µM | 0.49% of 310,000 active | AID 2237;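 active = B-score above 5 SD of library B-scores, and initial fluorescence ratio not above library mean plus 5 SD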;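 also: positive B-score marks a calcium rise read as TRPC4 activation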
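Incubation: 45 min room-temperature Fluo4 loading, 110 s read / System: HEK293 cells stably co-expressing mouse TRPC4beta and mu-opioid receptor / Signal: Fluo4 fluorescence, kinetic / Control set: buffer (low) and maximal DAMGO (high) / Measure: integrated baseline-normalised fluorescence ratio, converted to per-well B score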
TRPC6 inh: blocks the mouse TRPC6 cation channel; Q61143; HEK293-TRPC6, membrane potential dye, ACh-evoked depolarization; stronger effect = lower value; B-score at 10 µM; 1.1% of 310,000 active;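 active = B-score under library mean minus 3 SD, initial fluorescence not abnormally high, positive integrated signal ratio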;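 also: B-score derived from integrated fluorescence ratio over the kinetic read; more negative B-score means stronger inhibition of depolarization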
Target sequence (Q61143 whole entry, looked up): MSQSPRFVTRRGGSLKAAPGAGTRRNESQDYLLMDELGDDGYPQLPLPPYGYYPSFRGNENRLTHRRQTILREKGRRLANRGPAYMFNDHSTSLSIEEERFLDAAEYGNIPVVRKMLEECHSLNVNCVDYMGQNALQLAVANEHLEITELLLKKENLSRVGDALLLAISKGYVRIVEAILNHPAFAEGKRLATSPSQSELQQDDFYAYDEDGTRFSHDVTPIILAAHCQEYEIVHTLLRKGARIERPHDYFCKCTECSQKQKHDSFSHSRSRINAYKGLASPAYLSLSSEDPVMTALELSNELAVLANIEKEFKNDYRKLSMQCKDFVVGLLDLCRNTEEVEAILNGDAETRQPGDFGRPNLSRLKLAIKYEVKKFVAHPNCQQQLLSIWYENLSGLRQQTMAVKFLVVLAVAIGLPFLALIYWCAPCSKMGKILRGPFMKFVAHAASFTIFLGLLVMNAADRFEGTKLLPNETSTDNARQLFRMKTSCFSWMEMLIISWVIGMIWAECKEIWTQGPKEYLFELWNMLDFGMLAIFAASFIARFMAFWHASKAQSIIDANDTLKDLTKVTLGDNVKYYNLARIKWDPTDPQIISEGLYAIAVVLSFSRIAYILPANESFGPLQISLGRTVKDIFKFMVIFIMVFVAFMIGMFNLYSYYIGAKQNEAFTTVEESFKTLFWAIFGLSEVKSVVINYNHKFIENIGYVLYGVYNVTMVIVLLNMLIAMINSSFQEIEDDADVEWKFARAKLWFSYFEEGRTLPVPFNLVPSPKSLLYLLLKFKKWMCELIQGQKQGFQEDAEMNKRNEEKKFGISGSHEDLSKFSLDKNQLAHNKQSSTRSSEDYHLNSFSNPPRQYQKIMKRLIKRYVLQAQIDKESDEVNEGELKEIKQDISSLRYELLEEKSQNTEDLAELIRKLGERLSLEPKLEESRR
Kir21 inh: blocks the mouse Kir2.1 inward-rectifier potassium channel. P35561. HEK293-Kir2.1, FluxOR thallium flux fluorescence; stronger effect = lower value. B-score at 10 µM. 0.85% of 310,000 active. AID 1672;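 active = fluorescence ratio B-score at or below minus 3 SD of library scores, with starting-brightness B-score within 2 SD, cut at about -4.2 in these data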;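 also: channel flux triggered by added potassium and thallium sulfate stimulus; B-score of peak minus minimum fluorescence over baseline after thallium stimulus; more negative B-score means stronger Kir2.1 block with less thallium influx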
TRPC4 PAM: allosteric potentiators of mouse TRPC4 channel. HEK293 TRPC4beta/mu-opioid, DAMGO EC20, Fluo-4 Ca2+ flux; stronger effect = higher value. 0.42% of 310,000 active. B-score at 10 µM. Q9QUQ5. AID 2227;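 active = B-score of calcium response area above 5 SD of library B-scores, with initial fluorescence ratio within 5 SD of library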;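 also: B-score of integrated fluorescence ratio over time as area under calcium response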
TRPC6 activator: activates the mouse TRPC6 cation channel. Q61143. HEK293-TRPC6 membrane potential dye fluorescence; stronger effect = higher value. B-score at 10 µM. 0.13% of 310,000 active;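 active = B-score of the integrated fluorescence ratio above library mean plus 3 SD, and starting fluorescence ratio within library mean plus 5 SD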;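 also: higher score means more depolarization so channel activation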
Numbers without * were called inactive; i = inactive. A selection: hits, their analogues and other compounds. The true share with any hit is near 2.9%.

SMILES	TRPC4 block	TRPC4 act	TRPC6 inh	Kir21 inh	TRPC4 PAM	TRPC6 activator
CN1CCC(=NNC(=O)CN(c2ccc([N+](=O)[O-])cc2)S(=O)(=O)c2ccccc2)CC1	i	i	i	-1.8	i	i
CCOc1cc(CNC2CCCC2)cc(Cl)c1OCc1ccc(F)cc1	i	i	i	-11*	i	i
CCn1cnc2scc(-c3ccccc3)c2c1=O	i	i	i	0.05	i	i
CN(C)C(CNC(=O)c1cnc(Cl)c(Cl)c1)c1ccccc1 (configuration not stated)	i	223*	i	-0.84	i	i
COc1ccc(S(=O)(=O)N2CCc3ccccc3C2)cc1C(=O)O	i	i	i	-0.83	i	i
COc1cccc(NC(=S)NN2C(C)CCCC2C)c1 (configuration not stated)	i	i	i	0.07	11*	i
CCC(=O)c1ccc(OCC(=O)Nc2cc(S(=O)(=O)N3CCCCC3)ccc2N2CCN(CC)CC2)cc1	i	i	i	0.15	i	i
CC1OC(O[C@H]2CC[C@]3(C)C4C=C[C@]56OC[C@@]7(CC[C@@H](C)[C@H](C)C75)[C@H](O)C[C@@]6(C)[C@]4(C)CC[C@H]3C2(C)C)C(OC2OC(CO)C(O)C(O)C2OC2OCC(O)C(O)C2O)C(O)C1O (some centres not stated)	i	356*	i	-11	11*	13*
CN(C)CCSc1nnc2sc3ccccc3n12	i	i	i	0.19	11*	i
O=S(=O)(Nc1ccc(S(=O)(=O)Nc2cccc3ccccc23)cc1)c1ccccc1	i	i	i	2.9	15*	i
COc1cc(CN2CCCC(C(=O)N3CCc4ccccc4C3)C2)cc(OC)c1OC (configuration not stated)	i	55*	i	-1.5	i	i
O=[N+]([O-])c1ccc(/C=N/Nc2nc(NCc3ccccc3)nc(N3CCOCC3)n2)cc1	i	i	i	1.4	i	i
Cc1ccc(-c2c[nH]c(=S)n2-c2ccccc2F)cc1	i	i	i	-0.94	i	i
COc1cc(OC)c(C2N(c3ccc(Cl)cc3)C(=O)C3CCCN32)cc1OC (configuration not stated)	i	i	i	0	12*	i
CCCCC(CC)CNS(=O)(=O)c1ccc2c(c1)CCN2C(=O)CCC(=O)O (configuration not stated)	i	i	i	-8*	i	i
Cc1cc2oc(=O)cc(CN(C)Cc3ccccc3F)c2cc1Cl	i	i	i	-4.3*	i	i
Cc1ccc(C(=O)c2no[n+]([O-])c2C(=O)c2ccc(C)cc2)cc1	i	i	i	-7.9*	29*	i
COc1ccc(-c2[nH]ncc2CNC(C)c2ccccc2Cl)cc1F (configuration not stated)	i	i	i	-7.3*	i	i
CN1c2ccccc2C(C)(C)C12C=Nc1c(ccc3ccccc13)O2 (configuration not stated)	i	i	i	-2	i	i
COc1cc(CNC2CCCC2)cc(Cl)c1OCc1ccccc1Cl	i	i	i	-9.3*	i	i
COc1cc(/C=N/O)cc(Br)c1OCc1ccc(Cl)cc1	i	i	i	0.68	i	i
Cc1cccn2c(=O)c3cc(C(=O)NCCc4ccccc4)c(=N)n(Cc4ccco4)c3nc12	i	i	i	1.3	i	i
CCOC(=O)C1CCN(c2nc3ccccc3nc2C(C#N)C(=O)OC(C)COC)CC1 (configuration not stated)	i	i	i	0.99	i	i
CC1=CC(C)(C)n2c(O)c(N=N)c3c(C)c(C)cc1c32	i	i	i	1.1	i	i
COc1ccc(C(=O)NC(=S)NNC(=O)Cc2cccs2)cc1	i	49*	i	0.24	i	i
SMILES	TRPC4 block	TRPC4 act	TRPC6 inh	Kir21 inh	TRPC4 PAM	TRPC6 activator
Clc1ccc(OCCn2ccnc2)c2ccccc12	i	53*	i	-4	i	i
Cc1cc(OCCCCCn2ccnc2)cc(C)c1Cl	i	75*	i	-3.4	i	i
CC(C)C[C@H](NC(=O)N1CCn2c1nc1ccccc12)C(=O)NC1CCCCC1	i	i	i	-0.68	i	i
CCc1cc(CC)c(/C=N/NC(N)=O)c(CC)c1	i	i	i	-7.3*	i	i
O=C(Nc1nc2ccccc2[nH]1)c1cccs1	i	i	i	1.1	i	i
COc1cc(NC(C)CCc2ccccc2)cc(OC)c1OC (configuration not stated)	i	i	i	-0.54	i	i
Cc1ccc(C)c(N(C(=O)c2snc(C(N)=O)c2N)C(C(=O)NCC2CCCO2)c2cccs2)c1 (configuration not stated)	i	i	i	-1.5	i	i
CCOC(=O)C(C)c1n[nH]c(=O)c2ccccc12 (configuration not stated)	i	i	i	1.2	13*	i
Cc1ccccc1NC(=O)c1ccc(Cn2cc([N+](=O)[O-])cn2)o1	i	i	i	-0.27	i	i
Cc1onc(-c2ccccc2)c1C(=O)NC(=S)NNC(=O)c1ccncc1	i	i	i	-0.09	i	i
CCN(CC)CCN1C(=O)C2C3c4ccccc4C(c4ccccc43)C2C1=O (configuration not stated)	i	i	i	-1.4	i	i
Clc1ccc(OCCn2ccnc2)c(Cl)c1	i	i	i	-2.5	14*	i
O=C(/C(=C/c1ccccc1)n1cncn1)c1ccc(Cl)cc1Cl	i	i	i	-13*	i	i
CCCn1c(SCC(=O)N2CCCC(C)C2)nnc1-c1cccnc1 (configuration not stated)	i	i	i	-0.66	i	i
Cc1occc1-c1nnc(SCC(=O)c2ccc3c(c2)OCCO3)n1CC1CCCO1 (configuration not stated)	i	i	i	-1.5	i	i
CN(C(=O)C(Cl)Cl)c1ccc(OC(=O)c2ccco2)cc1	i	i	i	-4.7*	i	i
COc1cc(NC(=O)CCN2CCN(Cc3ccccc3)CC2)cc(OC)c1	i	i	i	-0.04	i	i
Fc1ccc2c(c1)C(c1ccncc1)=NNC(c1cccnc1)=N2	i	i	i	0.81	i	i

Screening data from PubChem BioAssay.
